Results pooled from the literature.
Compare with care: the assays were run in different laboratories.
Target: G protein-coupled receptor kinase 3 (GRK3, Homo sapiens, UniProt P35626)
Residues used in one study (P35626 1-688): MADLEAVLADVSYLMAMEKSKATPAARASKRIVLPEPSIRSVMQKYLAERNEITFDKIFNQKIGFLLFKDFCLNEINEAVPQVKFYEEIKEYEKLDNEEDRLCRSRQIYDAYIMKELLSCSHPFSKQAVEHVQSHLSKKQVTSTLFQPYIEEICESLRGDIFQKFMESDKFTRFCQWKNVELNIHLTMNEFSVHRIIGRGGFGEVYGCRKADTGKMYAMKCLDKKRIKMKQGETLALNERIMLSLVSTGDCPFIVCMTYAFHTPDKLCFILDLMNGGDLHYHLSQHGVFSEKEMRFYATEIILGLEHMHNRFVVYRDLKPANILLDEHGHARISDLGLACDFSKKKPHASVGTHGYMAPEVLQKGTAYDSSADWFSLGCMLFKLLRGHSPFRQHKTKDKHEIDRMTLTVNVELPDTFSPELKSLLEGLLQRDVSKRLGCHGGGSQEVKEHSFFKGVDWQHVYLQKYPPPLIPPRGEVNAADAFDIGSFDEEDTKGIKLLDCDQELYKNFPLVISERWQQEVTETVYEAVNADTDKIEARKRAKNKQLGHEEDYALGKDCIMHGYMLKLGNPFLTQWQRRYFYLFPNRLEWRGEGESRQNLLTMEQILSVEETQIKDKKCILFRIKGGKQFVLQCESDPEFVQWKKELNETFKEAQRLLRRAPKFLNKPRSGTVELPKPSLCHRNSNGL

CC(C)(C)c1nc(-c2cccc(NS(=O)(=O)c3c(F)cccc3F)c2F)c(-c2ccnc(N)n2)s1 — remaining activity (enzyme activity, inhibitor, radiometric; 1 µM): 86%
CCOc1cc(-c2nncn2C)ccc1Nc1ncc2cc(C)nc(NCC(C)(C)C)c2n1 — inhibition (enzyme activity, inhibitor, FRET; 1 µM): < 15%
COc1cc2ncnc(Nc3ccc(Oc4ccccc4)c(C)c3C)c2cc1OC — inhibition (enzyme activity, inhibitor; 1 µM): -2%
Cc1ccc(C(=O)NCc2ccsc2)cc1C#Cc1cn(C(C)C)c2ncnc(N)c12 — activity vs control (enzyme activity, inhibitor; 1 µM): 105%
Cn1c2c(c3ccc(Cl)c(Cl)c31)C(C#N)C(C)(C)NC2=O (centres unmarked) — ΔTm (thermal stability, DSF; 10 µM): 0.6 °C
CS(=O)(=O)N1CCCC(NC(=O)[C@H](CCC2CCCCC2)NC(=O)c2ccc(CNC(=O)c3cnc4ccccn34)cc2)C1 (some centres unmarked) — remaining binding (cell-free assay, competition with immobilised ligand; 0.1 µM): 100%
Cn1c2c(c3ccccc31)C(C#N)C(C)(C)NC2=O (centres unmarked) — ΔTm (thermal stability, DSF; 10 µM): 0.2 °C
CCCOc1ccc([C@@H]2[C@@H](C(=O)O)[C@H](c3ccc4c(c3)OCO4)CN2CC(=O)Nc2c(CC)cccc2CC)cc1 — remaining binding (cell-free assay, competition with immobilised ligand; 1 µM): 100%
CCC1(CC)NC(=O)c2c(c3ccc(Cl)c(Cl)c3n2C)C1C#N (centres unmarked) — ΔTm (thermal stability, DSF; 10 µM): 0.1 °C
COCCOc1nc(-c2ccc(Cl)nc2)nc2c1CN(C(=O)c1ncn3ccccc13)CC2 — remaining binding (cell-free assay, competition with immobilised ligand; 0.1 µM): 100%
Cn1c2c(c3ccc(Cl)c(Cl)c31)C(C#N)C1(CCOCC1)NC2=O (centres unmarked) — ΔTm (thermal stability, DSF; 10 µM): 0 °C
COc1ccc2cc(OCC3(C(=O)O)CN(C(=O)c4ccc(F)cc4)C3)ccc2c1 — remaining binding (cell-free assay, competition with immobilised ligand; 1 µM): 67%
Cc1ccc(C(=O)Nc2ccc(CN3CCN(C)CC3)c(C(F)(F)F)c2)cc1C#Cc1cnc2cccnn12 — remaining activity (enzyme activity, inhibitor; 23.5 nM): 76%
CNC(=O)c1ccc(Nc2ncc(C(F)(F)F)c(NCc3nccnc3N(C)S(C)(=O)=O)n2)cc1 — remaining binding (cell-free assay, competition with immobilised ligand; 0.1 µM): 80%
O=C1NC(=O)c2cc(Nc3ccc(F)cc3)c(Nc3ccc(F)cc3)cc21 — remaining signal (cell-free assay; 0.5 µM): 104%
COc1cc(Cl)c(C(=O)N[C@@H](CN[C@H]2CC[C@@H](N)CC2)Cc2ccc(C#N)cc2)cc1-c1ccc(CN[C@H](C)c2ccc(C)cc2)o1 — remaining activity (enzyme activity, inhibitor; 1 µM): 99%
Cn1c2c(c3ccc(Cl)c(Cl)c31)C(C#N)C1(CCCC1)NC2=O (centres unmarked) — ΔTm (thermal stability, DSF; 10 µM): -0.1 °C
O=C(Nc1cnn(-c2csc(C(=O)NC3COC3)c2)c1)Nc1ccccc1Cl — remaining activity (enzyme activity, inhibitor; 5 µM): 102%
NS(=O)(=O)c1cc(NC(=O)Cc2ccccc2)ccc1Oc1cccc(Cl)c1 — remaining binding (cell-free assay, competition with immobilised ligand; 1 µM): 100%
Cn1c2c(c3ccc(Cl)c(Cl)c31)C(C#N)C1(CCNCC1)NC2=O (racemic) — ΔTm (thermal stability, DSF; 10 µM): 1.1 °C
